Assay outcomes from PubChem.
An excerpt weighted towards active compounds, which were near 2.3% of everything screened.
HCV core dimer = inhibitors of HCV core protein dimerization, primary screen, biochemical, TR-FRET, high-throughput; AID 1899, 2009; inhibition, % at 5 µM; TR-FRET GST/Flag-core106 dimerization, 1536-well; hit rate 0.33% among 300,000;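 active = inhibition above the mean of all tested compounds plus 3 SD, set per screening campaign, cut at about 45% in these data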
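Material: Tagged HCV core106 pair (GST and Flag) | Amount: GST-core106 13.5 nM, Flag-core106 17 nM | Medium: KF-containing HEPES buffer, pH 7.45, DTT, CHAPS, BSA | Reagent: Eu donor and XL665 acceptor anti-tag antibodies | Schedule: 4 h at 22.5 °C | Technique: Time-resolved FRET, ex 340 nm, em 617 and 671 nm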
NS3 helicase inh = inhibitors of HCV NS3 helicase, primary screen, biochemical, Cy5 molecular beacon fluorescence; Hepatitis C virus NS3 helicase; hit rate 0.56% among 290,000; inhibition, % at 10.9 µM; AID 1800, 2009; NS3 helicase DNA unwinding;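 active = inhibition above the mean of all tested compounds plus 3 SD, set per campaign, cut at about 35% in these data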
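Compound dosing – single dose, 10.9 µM nominal final, DMSO 0.8% final · System – NS3 helicase fragment of HCV · Buffer or medium – MOPS pH 6.5, MgCl2, DTT, Tween20, BSA · Signal – Cy5 beacon fluorescence read at start and 1 h · Also added – annealed dual-labelled DNA beacon duplex, ATP-started · Schedule – 1 h at 25 °C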
GPR7 antagonist = GPR7 receptor antagonists, primary screen, cell-based, fluorescence, single concentration; GPR7-expressing cells, fluorescence antagonist assay; inhibition, % at 4.4 µM; hit rate 1.1% among 290,000; AID 1861, 2009; in the data active = inhibition above about 16%, passing the limit was not always enough;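 note: cells stimulated with the agonist NPW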
Target sequence (P48145 whole entry, looked up): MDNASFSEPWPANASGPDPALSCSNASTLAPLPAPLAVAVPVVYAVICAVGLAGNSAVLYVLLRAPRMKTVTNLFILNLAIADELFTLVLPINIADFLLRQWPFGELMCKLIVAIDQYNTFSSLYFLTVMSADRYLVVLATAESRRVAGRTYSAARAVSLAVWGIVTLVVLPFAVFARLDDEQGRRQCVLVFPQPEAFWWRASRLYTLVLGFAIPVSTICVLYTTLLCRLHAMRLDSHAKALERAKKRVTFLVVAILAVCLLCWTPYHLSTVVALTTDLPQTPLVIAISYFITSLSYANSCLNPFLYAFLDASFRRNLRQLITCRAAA
ZTA counter = counter-screen for EBNA-1 inhibitors: inhibitors of Epstein-Barr virus ZTA | P03206 | ZTA-DNA binding, fluorescence polarization | inhibition, % at 11 µM | hit rate 0.15% among 320,000 | AID 2234; in the data active = inhibition above about 33%
EBV gp42 inh = Epstein-Barr virus gp42 inhibitors, primary screen, biochemical, uHTS, fluorescence polarization; inhibition, % (tested at 21.74 µM); Glycoprotein 42 (Epstein-Barr virus (strain AG876)), Q1HVG2; Fluorescence polarization binding assay, mP read-out; hit rate 0.42% among 220,000; in the data active = inhibition above about 50%
Target sequence (Q1HVG2 whole entry, looked up): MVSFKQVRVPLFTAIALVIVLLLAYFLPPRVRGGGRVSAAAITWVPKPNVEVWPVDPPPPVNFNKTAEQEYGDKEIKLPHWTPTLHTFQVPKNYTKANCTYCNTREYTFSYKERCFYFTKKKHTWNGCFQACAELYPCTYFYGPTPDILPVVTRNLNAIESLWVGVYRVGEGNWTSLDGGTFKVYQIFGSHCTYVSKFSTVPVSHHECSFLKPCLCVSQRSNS
EBNA-1 inhibitor = EBNA-1 DNA-binding inhibitors, primary screen, biochemical, fluorescence polarization. inhibition, % at 14.8 µM. hit rate 0.34% among 300,000. AID 1950, 2009; in the data active = inhibition above about 28%
Of the large screens only hits and unclear results are named; the others gave an inactive call.

CCCOc1ccccc1C1CC(=O)NC2=C1C(=O)CCC2 (centres undefined)	none
O=C(CCC(=O)N1CCCC1)N1CCCC1	none (no result: EBV gp42 inh)
N#C/C(=C\c1ccc(O)c([N+](=O)[O-])c1)c1nc2ccccc2s1	GPR7 antagonist 20 (no result: HCV core dimer, ZTA counter, EBNA-1 inhibitor)
COC(=O)c1ccc(N2NC(=O)/C(=C/c3cc(OC)c(OC)c(OC)c3)C2=O)cc1	none (no result: EBV gp42 inh)
Cc1cccc(-n2c(SCc3cc(=O)n4ccsc4n3)nc3ccccc32)c1	EBV gp42 inh 78
COc1ccc(N2CCN(C(=O)COC(=O)c3oc4ccc(OC)cc4c3C)CC2)cc1	none (no result: NS3 helicase inh, GPR7 antagonist, EBV gp42 inh)
CCN(c1ccccc1)C1(O)C(=O)c2ccccc2C1=O	GPR7 antagonist 20
Cc1cccc(NC(=O)N(Cc2cc3cc(C)ccc3[nH]c2=O)CC2COCCO2)c1 (centres undefined)	none
NC(=S)n1[nH]c(-c2ccc([N+](=O)[O-])cc2)c(N=Nc2cccc([N+](=O)[O-])c2)c1=O	EBV gp42 inh 100 (no result: HCV core dimer, ZTA counter, EBNA-1 inhibitor)
C#CCOCCOCCOCCNc1nc(N2CCN(C(=O)CCCCCCCCCCNC(=O)Cn3cc(C[C@@H](C)O)nn3)CC2)nc(N2CCN(C(=O)CCCCCCCCCCNC(=O)[C@H](CCCCN)n3cc(CCCC(=O)O)nn3)CC2)n1	none (no result: NS3 helicase inh, GPR7 antagonist, EBV gp42 inh)
CCOC(=O)C1(Cc2cccc(Cl)c2)CCCN(C(=O)CCOC)C1 (centres undefined)	none
CCOC(=O)C1CCCN(c2nc3ccccc3nc2C(C#N)C(=O)NCc2ccccc2)C1 (centres undefined)	EBV gp42 inh 54
COCCn1c(SCc2cc(=O)n3ccsc3n2)nnc1-c1ccncc1	none
O=C(c1cn(Cc2ccccc2)nc1-c1cccnc1)N1CCc2ccccc2C1	none (no result: HCV core dimer, NS3 helicase inh, GPR7 antagonist, EBV gp42 inh, EBNA-1 inhibitor)
CCCCOc1ccccc1C1CC(=O)NC2=C1C(=O)CCC2 (centres undefined)	GPR7 antagonist 20
COc1ccc(CC(=O)NNc2ncnc3c2cnn3-c2ccc(C)cc2)cc1	EBNA-1 inhibitor 97
CC(C)CCN1CCC(N)=NC1=O	none (no result: HCV core dimer, ZTA counter, EBNA-1 inhibitor)
COc1ccc2nc(NC(=O)CSc3nnc(N)s3)sc2c1	EBNA-1 inhibitor 37
NS(=O)(=O)c1ccc(N=Nc2ccc(O)c3ncccc23)cc1	none (no result: EBV gp42 inh)
O=C(CSc1n[nH]c(-c2ccccc2)n1)c1ccc(O)c(O)c1	GPR7 antagonist 21
CCOc1ccccc1/C=C/c1nc2ccccc2[nH]c1=O	none (no result: HCV core dimer, ZTA counter, EBV gp42 inh, EBNA-1 inhibitor)
Cc1ccc(S(=O)(=O)/N=C2\C=C(Nc3cccc(C(=O)O)c3)C(=O)c3ccccc32)c(C)c1	none (no result: EBV gp42 inh)
CCCOc1ccc(-c2nn(-c3ccccc3)cc2/C=C2\SC(=S)N(C3CCS(=O)(=O)C3)C2=O)cc1 (centres undefined)	EBV gp42 inh 69
O=C1CC(N2C(=O)/C(=C/C=C/c3ccccc3)SC2=S)C(=O)N1c1ccccc1 (centres undefined)	HCV core dimer 51
CCCCn1c(SCC(=O)NC2CCS(=O)(=O)C2)nc2ccccc2c1=O (centres undefined)	none (no result: EBV gp42 inh)
O=c1cc(CSc2n[nH]c(-c3ccncc3)n2)nc2sccn12	HCV core dimer 53
O=C(NCc1cccc(CNC(=O)C(=O)NCc2ccco2)c1)C(=O)NCc1ccco1	HCV core dimer 47
CCOc1ccc(-c2nn(-c3ccccc3)cc2/C=C2\SC(=S)N(C3CCS(=O)(=O)C3)C2=O)cc1 (centres undefined)	EBV gp42 inh 69
CCOc1ccc2[nH]c(=O)c(CN(CC3COCCO3)C(=O)C3CC3)cc2c1 (centres undefined)	EBV gp42 inh 51
CC(=O)C1=C(O)C(=O)N(Cc2ccccc2)C1c1ccco1 (centres undefined)	none
C=CCn1c(SCC#N)nc2sc(CC)cc2c1=O	none
CC(=O)c1c(C)[nH]c(C(=O)CN2C(=O)NC(C)(c3ccc(C)cc3)C2=O)c1C (centres undefined)	GPR7 antagonist 20
CC(=O)N1CCN(S(=O)(=O)c2cccc(C(=O)Nc3ccccc3N3CCCC3)c2)CC1	none (no result: NS3 helicase inh, GPR7 antagonist, EBV gp42 inh)
CCCNCc1cc(OC)c(OCc2ccccc2)cc1Br	none
CCOc1cc2[nH]c(=S)n(CCOC)c(=O)c2cc1OCC	none
CCOC(=O)c1c(C)n(C)c2ccc(OC(=O)c3ccoc3)cc12	GPR7 antagonist 16
Cc1c(N=Nc2c(-c3ccc([N+](=O)[O-])cc3)[nH]n(C(N)=S)c2=O)cccc1[N+](=O)[O-]	EBV gp42 inh 109 (no result: HCV core dimer, ZTA counter, EBNA-1 inhibitor)
CC1(C)C(=O)Nc2ccccc2N1C(=O)CSc1nc(-c2ccccc2)cs1	HCV core dimer 46
CC(=O)Nc1ccc(-c2csc(N/N=C\c3ccncc3)n2)cc1	none
COc1ccccc1C1C(C(=O)c2cc3ccccc3o2)=C(O)C(=O)N1c1cc(C)on1 (centres undefined)	none (no result: EBV gp42 inh)
C1CN(c2nc3nonc3nc2N2C[C@H]3CC[C@H]2C3)CCS1	none
COc1ccc(-c2nn(-c3ccccc3)cc2/C=C2/SC(=S)N(CCC(=O)O)C2=O)cc1	none (no result: EBV gp42 inh)
CCN(CC)C(=O)c1sc(NC(=O)c2cccnc2)c(C(=O)OC)c1C	none
C#CCSc1nsc(SCC#C)c1C#N	HCV core dimer 63
C/C(=C\c1ccc(C)o1)C(=O)c1c(C)cc(C)[nH]c1=O	GPR7 antagonist 20
O=C1c2cccc3c(O)ccc(c23)C(=O)N1Cc1ccccc1	EBV gp42 inh 187
Cc1c(Br)cc(C(=O)NCc2ccco2)c(C)c1C	HCV core dimer 48
O=C(NC1CC1)C1CC(=O)N(c2ccc(F)cc2)C1 (centres undefined)	none (no result: EBV gp42 inh)
COc1ccc(OCC(=O)OC(C)CN2CCOCC2)cc1 (centres undefined)	GPR7 antagonist 18
Cc1cc(-c2ccc(N3CCOCC3)cc2)nc2ccccc12	EBV gp42 inh 56
c1ccc2c(c1)CCCN2Cc1nnnn1CC1CCCO1 (centres undefined)	EBV gp42 inh 71
Cc1cc2nc3c(=O)n(C4CCCCC4)c(=O)[nH]c3nc2cc1N	EBV gp42 inh 141 (no result: HCV core dimer, ZTA counter, EBNA-1 inhibitor)
CN(C(=O)COC(=O)c1ccc(=O)n(Cc2ccccc2)n1)C1CCS(=O)(=O)C1 (centres undefined)	none (no result: NS3 helicase inh, GPR7 antagonist, EBV gp42 inh)
CCOC(=O)c1c(C)n(C)c2ccc(OC(=O)c3ccc([N+](=O)[O-])cc3)cc12	none
S=C(Nc1ccc2c(c1)OCO2)N1CCN(Cc2ccco2)CC1	none
CCCN1C(=O)/C(=C\C=C2\N(CC)c3ccccc3C2(C)C)SC1=S	EBV gp42 inh active (no result: HCV core dimer, ZTA counter, EBNA-1 inhibitor)
COc1cccc(/C(O)=C2/C(=O)C(=O)N(Cc3ccco3)C2c2ccncc2)c1 (centres undefined)	none
CC(C)CN(C(=O)COC(=O)c1cc2c(s1)CCC2)C1CCS(=O)(=O)C1 (centres undefined)	HCV core dimer 88
